Variants at the floor of the assay were thinned out.

B1: tRNA (parent)
chain: GUUCCGUUGGCGUAAUGGUAACGCGUCUCCCUCCUAAGGAGAAGACUGCGGGUUCGAGUCCCGUACGGAACG

In this series the parent is B1. The series can be described thus: yeast fitness relative to wild type (ratio to wild type); higher = fitter; tRNA-Arg(CCU), competitive growth, 37 C, YPD. A digest of the protocol:
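Amplicons of the tRNA-Arg(CCU) gene were sequenced, 100-nucleotide paired-end, from the start population and from each end population of a pooled yeast competition. The competition, in six parallel replicates, lasted 24 hours in YPD at 37°C. Fitness relative to wild type was calculated from changes in genotype frequencies. Genotypes had to have ≥ 100 starting reads, and estimates < 0.5 were set to 0.5.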
As for GUUCCGUUGGCGUUAUGGUAACGCGUCUCCCUCCUAAGGAGAAGAGUGCGGGUUCGAGUCCCGUACGGAACG [A14U C46G], the yeast fitness is 0.612.

In the case of GUUCCGUUGGCGUUAUAGUAAUGCGUCUCCCUCCUAAGGAGAAGACUGCGGGUUCGAGUCCCCUACGGAACG [A14U G17A C22U G63C], the yeast fitness is not above 0.5. For GUUCCGUUGGCGUUAUGGUAACGCGUCUCCCUCCUAAGGAGAAGACUACGGGUUCGAGUCCCGUACGGAACG [A14U G48A] the value was 0.931; for GUUCCGUUGGCGUUAUGGUAACGCGUCUCCCUCCUAAGGAGAAGACUUCGGGUUCGAGUCCCGUACGGAACG [A14U G48U], 0.567; for GUUCCGUUGGCGUUAUGGUAACUCGUCUCCCUCCUAAGGAGAAGACUGCGGGUUCGAGACCCGUACGGAACG [A14U G23U U59A], not above 0.5.

Consider GUUCCGUUGGCGUUAUGGUAACGCCUCUCCCUCCUAAGGAGAAGACUGCGGGUUCGAGUCCCGUAUGGAACG [A14U G25C C66U], for which the yeast fitness is not above 0.5. As for GUUCCGUUGGCGUUAUGGUAACGCGUCUCCCUCCUAAGGAGAAGACUGCGGGUUCAAGUCCCGUACAGAACG [A14U G56A G67A], the yeast fitness was not above 0.5. GUUCCGUUGGCGUUAUAGUAACGCGUCUCCCUCCUAAGGAGAAGACUGCGGGUUCGAGCCUCGUACGGAACG [A14U G17A U59C C61U]: the yeast fitness was found to be 0.653. Under GUUCCGUUGGCGUUAUGGUAACGCGUCUCCCUCCUAAGGAGAAGACUGCCGGUUCGGGUCCCGUACGGAACG [A14U G50C A57G] stands not above 0.5; under GUUCCGUUGGCGUUAUGGUAACACGUAUCCCUCCUAAGGAGAAGACUGCGGGUUCGACUCUCGUACGGAACG [A14U G23A C27A G58C C61U], not above 0.5; under GUUCCGUUGGCGUUAUGGUAACGCGUCUCCCUCCUAAGGAGAAGACUGCGGCUUCGAGUCCCGUAUGGAACG [A14U G52C C66U], not above 0.5. As for GUUCCGUUGGCGUUAUGGUAACGCGUCUCCCUCCUAAAGAGAAGACUGCGGGUUCGAGUCCCGUACGGAACG [A14U G38A], the yeast fitness was 0.573. Take GUUCCGUUGGCGUUAUGGUAACGCGUCUCCCUCCUAAGGAGAAGACUGCGGGUUCGAGUCCCAUACGGAACG [A14U G63A]: the yeast fitness was not above 0.5.

Turning to GUUCCGUUGGCGUUAUGGUAACGCGUCUCCCUCCUAAGGAGAAGACUGCGGGUUCGAGUCCCCUACGGAACG [A14U G63C], the yeast fitness was not above 0.5. For GUUCCGUUGGCGUUAUGGUAACGCGUCUCCCUCCUAACGAGAAGACUGCGGGUUCGAGUCCAGUACCGAACG [A14U G38C C62A G67C] the value was not above 0.5; for GUUCCGUUGGCGUUAUGGUAACGCGUCUCCCUCCUAAGGAGAAGACUCCGGGUUCGAGUCCCGUAAGGAACG [A14U G48C C66A], not above 0.5; for GUUCCGUUGGCGUUAUGGUAACGCGUCUCCCUCCUAAGGAGAAGACUGCGGGUUCGAGUCCCGUACCGAACG [A14U G67C], 0.729. For GUUCCGUUGGCGUUAUGGUAACGCGUCUCCCUCCUAAGGAGAAGACUGCGGGUUCGAGUCCCGUACUGAACG [A14U G67U] the value was 0.562; for GUUCCGUUGGCGUUAUGGUAACUCGUCUCCCUCCUAAGGAGAAGACUGCGGGUUCGAGUCCCGUACCGAACG [A14U G23U G67C], not above 0.5; for GUUCCGUUGGCGUUAUGGUAACGCGUCUCCCUCCUAAGGAGAAGACUGCGGUUUCGAGUCCCGUACGGAACG [A14U G52U], 0.592. On to GUUCCGUUGGCGUUAUGGUAACGCGUCUCCCUCCUAAGGAGAAGACUGCGGAUUCGAGUCCCGUACGGAACG [A14U G52A], for which the yeast fitness was not above 0.5. Under GUUCCGUUGGCGUUAUGGUAACGCGUCUCCCUCCUAAGGAGAAGACUGCGGGUUCGAGUUCUGUACGGAGCG [A14U C60U C62U A70G] stands not above 0.5. For GUUCCGUUGGCGUUAUGGUAACGCGUCUCCCUCCUAAGGAGAAGACUGCGGGUUCGAGUCUCGUACGGAACG [A14U C61U] the value was 0.591; for GUUCCGUUGGCGUUAUGGUAACGCGUCUCCCUCCUAAGGAGAAGACUGGGGGUUCGAGUACCGUACGGAACG [A14U C49G C60A], not above 0.5; for GUUCCGUUGGCGUUAUGGUAACGCGUCUCCCUCCUAAGGAGAAGACUGCGGGUUGGAGUCGCGUAUGGAACG [A14U C55G C61G C66U], not above 0.5. For GUUCCGUUGGCGUUAUGGUAACGCGUCUCCCUCCUAAGGAGAAGACUGUGGAUUCGAGUCCCGUACGGAACG [A14U C49U G52A], the yeast fitness is not above 0.5.

As to GUUCCGUUGGCGUUAUGGUAACACGUCUCCCUCCUAAGGUGAAGACUCCGGGUUUGAGUCGCGUACGGAACG [A14U G23A A40U G48C C55U C61G], the yeast fitness is not above 0.5. For GUUCCGUUGGCGUUAUGGUAACGCGUCUCCCUCCUAAGGAGAAGACUGCUGGUUCGAGUCCCGUACGGAACG [A14U G50U] the value was 0.601. For GUUCCGUUGGCGUUAUCGUAACGCGUCUCCCUCCUAAGGAGAAGACUGCGGGUUCGAGUCCCGUACGGAACG [A14U G17C] the value was 0.514; for GUUCCGUUGGCGUUAUGGUAACGCGUCUCCCUCCUAAGGAGAAGACUGUGGGUCCGAGUCCCGUACGGAACG [A14U C49U U54C], not above 0.5. For GUUCCGUUGGCGUUAUGGUAACGCGUCUCCCUCCUAAGGAGAAGACUGCGAGUUCGAGUCGCGUACGGAACG [A14U G51A C61G] the value was 0.602. GUUCCGUUGGCGUUAUGGUAACACGUCUGCCUCCUAAGGAGAAGAAUGCGGGUUGGAGUCCCGUACGGAACG [A14U G23A C29G C46A C55G]: the yeast fitness was 0.57. Take GUUCCGUUGGCGUUAUGGUAACGCGUCUCCCUCCUAAGGAGAAGACUGCGGGUUCGAGUCCUGUACGGAACG [A14U C62U]: the yeast fitness came to 0.616. Take GUUCCGUUGGCGUUAUGGUAACACGUCACACUCCUAAGGAGAAGACUGCGGGUUCGAGUCCCGUACGGAACG [A14U G23A U28A C30A]: the yeast fitness was not above 0.5. Under GUUCCGUUGGCGUUAUGGUAACGCGUCUCCCUCCUAAGGAGAAGACUCCGGGUUCGAGUCCCGUACGGACCG [A14U G48C A70C] stands not above 0.5; under GUUCCGUUGGCGUUAUAGUAACACGUCUCCCUCCUAAGGAGAAGACUGCGGGUUCGAGUCCCAUACGGAACG [A14U G17A G23A G63A], not above 0.5. As for GUUCCGUUGGCGUUAUGAUAUCGCGUCUCCCUCCUAAGGAGGAGACUGCGGGUUCGAGUCCCGUACGAAACG [A14U G18A A21U A42G G68A], the yeast fitness was not above 0.5.

Source of the values: the RNAGym collection of RNA variant scans (doi:10.1126/science.aae0568).
